In general, MIC90 refers to an inhibitory concentration at the 90% level, which refers to growth in some studies and to a panel of isolates in others.

This passage reports Activity, MIC90 and RatioAUC/MIC results from ChEMBL document CHEMBL1671676, “In vitro activity of nemonoxacin, a novel nonfluorinated quinolone, against 2,440 clinical isolates” (2009).

≈ marks a conversion by molar mass, not a printed value.

Type in all cases: functional
For test [1], the system named is Staphylococcus aureus. In words: Antibacterial activity against methicillin-resistant Staphylococcus aureus assessed as percent cumulative susceptible isolates at minimum inhibitory concentration of 4 ug/ml by CLSI broth microdilution method. Details: scale not given: the % may be the effect or the level left.
Test [2] relates to Enterococcus faecium. In words: Antibacterial activity against Enterococcus faecium assessed as percent cumulative susceptible isolates at minimum inhibitory concentration of […] by CLSI broth microdilution method. Details: scale not given: the % may be the effect or the level left.
Test [3] relates to Escherichia coli. In words: Antibacterial activity against Escherichia coli assessed as percent cumulative susceptible isolates at minimum inhibitory concentration of 256 ug/ml by CLSI broth microdilution method. Details: scale not given: the % may be the effect or the level left. (In general: In broth dilution the organism is exposed to a series of concentrations in liquid medium.)

In test [4] the test system is Escherichia coli. In words: Antibacterial activity against Escherichia coli assessed as percent cumulative susceptible isolates at minimum inhibitory concentration of 0.03 ug/ml by CLSI broth microdilution method. Details: scale not given: the % may be the effect or the level left.
Test [5] deals with Staphylococcus epidermidis. In words: Antibacterial activity against methicillin-susceptible Staphylococcus epidermidis assessed as percent cumulative susceptible isolates at minimum inhibitory concentration of 0.5 ug/ml by CLSI broth microdilution method. Details: scale not given: the % may be the effect or the level left.
The subject of another test is Klebsiella oxytoca. In words: Antibacterial activity against Klebsiella oxytoca assessed as percent cumulative susceptible isolates at minimum inhibitory concentration of 0.5 ug/ml by CLSI broth microdilution method. Details: scale not given: the % may be the effect or the level left. The essentials:
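Clinical isolates tested by CLSI broth microdilution using 96-well panels of doubling drug dilutions in cation-adjusted Mueller-Hinton broth with 5% lysed horse blood. MIC was read from these panels. Panel quality control used CLSI ATCC strains, including S. pneumoniae 49619, S. aureus 29213, E. faecalis 29212 and E. coli 25922. Cumulative percentages of isolates were tabulated at each MIC.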

Test [6] concerns Enterococcus faecalis. In words: Antibacterial activity against Enterococcus faecalis assessed as percent cumulative susceptible isolates at minimum inhibitory concentration of 4 ug/ml by CLSI broth microdilution method. Details: scale not given: the % may be the effect or the level left.
For test [7], the system named is Streptococcus pneumoniae. As to the kind of experiment: Antibacterial activity against Streptococcus pneumoniae assessed as percent cumulative susceptible isolates at minimum inhibitory concentration of <=0.008 ug/ml by CLSI broth microdilution method. Details: scale not given: the % may be the effect or the level left.
Test [8] deals with Enterococcus faecalis. In words: Antibacterial activity against Enterococcus faecalis assessed as percent cumulative susceptible isolates at minimum inhibitory concentration of 0.03 ug/ml by CLSI broth microdilution method. Details: scale not given: the % may be the effect or the level left.
In test [9] the test system is Enterococcus faecalis. In words: Antibacterial activity against Enterococcus faecalis by CLSI M7-A7 broth microdilution method.
The subject of test [10] is Pseudomonas aeruginosa. In words: Antibacterial activity against Pseudomonas aeruginosa assessed as percent cumulative susceptible isolates at minimum inhibitory concentration of >=[…] by CLSI broth microdilution method. Details: scale not given: the % may be the effect or the level left.
Test [11] relates to Staphylococcus aureus. As to the kind of experiment: Antibacterial activity against hospital-associated methicillin-resistant Staphylococcus aureus assessed as percent cumulative susceptible isolates at minimum inhibitory concentration of […] by CLSI broth microdilution method. Details: scale not given: the % may be the effect or the level left.
For test [12], the system named is Stenotrophomonas maltophilia. In words: Antibacterial activity against Stenotrophomonas maltophilia assessed as percent cumulative susceptible isolates at minimum inhibitory concentration of 64 ug/ml by CLSI broth microdilution method. Details: scale not given: the % may be the effect or the level left.
Test [13] deals with Streptococcus pneumoniae. As to the kind of experiment: Antibacterial activity against Streptococcus pneumoniae assessed as percent cumulative susceptible isolates at minimum inhibitory concentration of 0.03 ug/ml by CLSI broth microdilution method. Details: scale not given: the % may be the effect or the level left.
Test [14] has as its system Escherichia coli. In words: Antibacterial activity against Escherichia coli assessed as percent cumulative susceptible isolates at minimum inhibitory concentration of <=[…] by CLSI broth microdilution method. Details: scale not given: the % may be the effect or the level left.
Test [15] has as its system Staphylococcus aureus. As to the kind of experiment: Antibacterial activity against methicillin-susceptible Staphylococcus aureus assessed as percent cumulative susceptible isolates at minimum inhibitory concentration of 2 ug/ml by CLSI broth microdilution method. Details: scale not given: the % may be the effect or the level left.
Test [16] relates to Escherichia coli. In words: Antibacterial activity against Escherichia coli assessed as percent cumulative susceptible isolates at minimum inhibitory concentration of 64 ug/ml by CLSI broth microdilution method. Details: scale not given: the % may be the effect or the level left.
In test [17] the test system is Pseudomonas aeruginosa. In words: Antibacterial activity against Pseudomonas aeruginosa assessed as percent cumulative susceptible isolates at minimum inhibitory concentration of 64 ug/ml by CLSI broth microdilution method. Details: scale not given: the % may be the effect or the level left.
Test [18] deals with Staphylococcus aureus. As to the kind of experiment: Antibacterial activity against methicillin-susceptible Staphylococcus aureus by CLSI M7-A7 broth microdilution method. The essentials:
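Broth microdilution per CLSI guidelines on clinical isolates, using panels of doubling drug dilutions in cation-adjusted Mueller-Hinton broth with 5% lysed horse blood. MIC read per CLSI, and cumulative percentage of isolates inhibited at each concentration tabulated.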

The subject of test [19] is Staphylococcus aureus. In words: Antibacterial activity against Levofloxacin-susceptible Staphylococcus aureus assessed as percent cumulative susceptible isolates at minimum inhibitory concentration of […] by CLSI broth microdilution method. Details: scale not given: the % may be the effect or the level left.
Test [20] relates to Staphylococcus aureus. As to the kind of experiment: Antibacterial activity against community-associated methicillin-resistant Staphylococcus aureus assessed as percent cumulative susceptible isolates at minimum inhibitory concentration of 0.5 ug/ml by CLSI broth microdilution method. Details: scale not given: the % may be the effect or the level left.
The nature of test [21]: Ratio of fAUC (0 to 24 hrs) in in vitro PK/PD model at 750 mg to MIC for Staphylococcus aureus.
Test [22] relates to Staphylococcus epidermidis. In words: Antibacterial activity against methicillin-resistant Staphylococcus epidermidis assessed as percent cumulative susceptible isolates at minimum inhibitory concentration of […] by CLSI broth microdilution method. Details: scale not given: the % may be the effect or the level left.
Test [23] can be described thus: Ratio of fAUC (0 to 24 hrs) in in vitro PK/PD model at 750 mg to MIC for community-associated methicillin-resistant Staphylococcus aureus.
The subject of test [24] is Pseudomonas aeruginosa. As to the kind of experiment: Antibacterial activity against Pseudomonas aeruginosa by CLSI M7-A7 broth microdilution method.
The subject of test [25] is Enterococcus faecium. In words: Antibacterial activity against Enterococcus faecium assessed as percent cumulative susceptible isolates at minimum inhibitory concentration of 64 ug/ml by CLSI broth microdilution method. Details: scale not given: the % may be the effect or the level left.
The subject of test [26] is Proteus mirabilis. As to the kind of experiment: Antibacterial activity against Proteus mirabilis assessed as percent cumulative susceptible isolates at minimum inhibitory concentration of 64 ug/ml by CLSI broth microdilution method. Details: scale not given: the % may be the effect or the level left.
Test [27] deals with Staphylococcus aureus. As to the kind of experiment: Antibacterial activity against non-levofloxacin susceptible Staphylococcus aureus assessed as percent cumulative susceptible isolates at minimum inhibitory concentration of 8 ug/ml by CLSI broth microdilution method. Details: scale not given: the % may be the effect or the level left.
In test [28] the test system is Proteus mirabilis. As to the kind of experiment: Antibacterial activity against Proteus mirabilis assessed as percent cumulative susceptible isolates at minimum inhibitory concentration of 1 ug/ml by CLSI broth microdilution method. Details: scale not given: the % may be the effect or the level left.
Test [29] deals with Staphylococcus epidermidis. As to the kind of experiment: Antibacterial activity against methicillin-susceptible Staphylococcus epidermidis assessed as percent cumulative susceptible isolates at minimum inhibitory concentration of 0.06 ug/ml by CLSI broth microdilution method. Details: scale not given: the % may be the effect or the level left.
The test system of test [30] is Pseudomonas aeruginosa. In words: Antibacterial activity against Pseudomonas aeruginosa assessed as percent cumulative susceptible isolates at minimum inhibitory concentration of 8 ug/ml by CLSI broth microdilution method. Details: scale not given: the % may be the effect or the level left.
The test system of test [31] is Staphylococcus aureus. In words: Antibacterial activity against community-associated methicillin-resistant Staphylococcus aureus assessed as percent cumulative susceptible isolates at minimum inhibitory concentration of 1 ug/ml by CLSI broth microdilution method. Details: scale not given: the % may be the effect or the level left.
The subject of test [32] is Staphylococcus epidermidis. As to the kind of experiment: Antibacterial activity against methicillin-susceptible Staphylococcus epidermidis assessed as percent cumulative susceptible isolates at minimum inhibitory concentration of 8 ug/ml by CLSI broth microdilution method. Details: scale not given: the % may be the effect or the level left.
Test [33] has as its system Staphylococcus aureus. As to the kind of experiment: Antibacterial activity against methicillin-resistant Staphylococcus aureus assessed as percent cumulative susceptible isolates at minimum inhibitory concentration of 8 ug/ml by CLSI broth microdilution method. Details: scale not given: the % may be the effect or the level left.
Test [34] relates to Streptococcus pneumoniae. In words: Antibacterial activity against Streptococcus pneumoniae assessed as percent cumulative susceptible isolates at minimum inhibitory concentration of 1 ug/ml by CLSI broth microdilution method. Details: scale not given: the % may be the effect or the level left.
In test [35] the test system is Enterococcus faecalis. In words: Antibacterial activity against Enterococcus faecalis assessed as percent cumulative susceptible isolates at minimum inhibitory concentration of 32 ug/ml by CLSI broth microdilution method. Details: scale not given: the % may be the effect or the level left.

As for `COc1c(N2C[C@@H](C)C[C@H](N)C2)ccc2c(=O)c(C(=O)O)cn(C3CC3)c12` [NEMONOXACIN], the Activity was determined as 65.4% with Staphylococcus aureus [1]; 28.9% with Enterococcus faecium [2]; 99.7% with Escherichia coli [3]; 1.5% in the test on Escherichia coli [4]; 93% in test [5]; 96.9% in the test on Klebsiella oxytoca. Moreover, the Activity in the test with Enterococcus faecalis [6] came to 98.8%; in the test on Streptococcus pneumoniae [7], 19.2%; with Enterococcus faecalis [8], 2.5%; in the test on Pseudomonas aeruginosa [10] it was 100%; in the test on Staphylococcus aureus [11], 2%; in [12], 100%. Further, the Activity turned out to be 99.1% in the test with Streptococcus pneumoniae [13]; 0.2% in the test with Escherichia coli [14]; 96% with Staphylococcus aureus [15]; 98.2% in the test with Escherichia coli [16]; 95.6% with Pseudomonas aeruginosa [17]; 33.8% with Staphylococcus aureus [19]. For the same molecule, the Activity was determined as 92% in the test with Staphylococcus aureus [20]; 11.1% in test [22]; 84.2% in the test with Enterococcus faecium [25]; 97% in the test with Proteus mirabilis [26]; 76.2% in the test on Staphylococcus aureus [27]; 75.8% with Proteus mirabilis [28]. The Activity in [29] was determined as 58.1%; in the test with Pseudomonas aeruginosa [30], 78.8%. Moreover, the MIC90 is 1 µg/mL (≈ 2.69 µM) with Enterococcus faecalis [9], 0.12 µg/mL (≈ 0.323 µM) against Staphylococcus aureus [18] and not below 8 µg/mL in the test on Pseudomonas aeruginosa [24]. Moreover, the RatioAUC/MIC in test [21] is 393; in test [23], 98.
In the case of `C[C@H]1COc2c(N3CCN(C)CC3)c(F)cc3c(=O)c(C(=O)O)cn1c23.C[C@H]1COc2c(N3CCN(C)CC3)c(F)cc3c(=O)c(C(=O)O)cn1c23.O` [LEVOFLOXACIN], the Activity in the test with Staphylococcus aureus [31] is listed as 32%; in [32], 76.7%; in the test on Staphylococcus aureus [33], 22.8%; in the test on Streptococcus pneumoniae [34] it was 96.3%; in the test with Enterococcus faecalis [35], 100%.
